Measurements from different studies.
Protocols differ between the studies behind these lines.
Organism: Bacillus subtilis
Observed: microbial growth

The MIC of `C/C=C(\C)c1cc(OC(=O)c2c(O)c(C)c(O)c(Cl)c2/C(C)=C/C)c(C)c(O)c1C(=O)O` is reported as 32 µg/mL (broth dilution; BS01).
For `CCCCCC[P+](/C=C(/c1ccccc1)c1cc(Cl)ccc1O)(CCCCCC)CCCCCC`, the MIC was 2 µM (21 h).
`O=C1NC(=S)N/C1=C\c1c2ccccc2c(-c2ccc(N(c3ccccc3)c3ccccc3)cc2)c2ccccc12` gave an MIC of over 1000 µg/mL (broth dilution; ATCC6633).
For `CCCCCCC[P+](/C=C(/c1ccccc1)c1cc(Cl)ccc1O)(CCCCCCC)CCCCCCC`, the MIC was 10 µM (21 h).
The MIC of `Brc1cccc(NCc2ccc(Oc3ccccn3)cc2)c1` is reported as over 6.2 µg/mL.
`CO[C@H]1O[C@H](COC(c2ccccc2)(c2ccccc2)c2ccccc2)[C@@H](OC(=O)c2ccc(C(C)(C)C)cc2)[C@H](OC(=O)c2ccc(C(C)(C)C)cc2)[C@H]1OC(=O)c1ccc(C(C)(C)C)cc1` has an MIC of 1.25 µg/mL (broth dilution).
For `O=C(O)c1ccc(-n2cc(/C=N/N(Cc3ccccc3)c3ccccc3)c(-c3cccc(F)c3)n2)cc1`, the MIC was 1.56 µg/mL (ATCC6623).
`CCCCCCCCOC(=O)c1cc(O)c(O)c(O)c1` gave an MIC of 12.5 to 25 µM (broth dilution; ATCC6633).
For `Clc1ccc(NCc2ccc(Oc3ccccn3)cc2)cc1`, the MIC was over 6.2 µg/mL.
`O=C(O)c1ccc(-n2cc(/C=N/Nc3cccc(Cl)c3F)c(-c3ccc(F)cc3)n2)cc1` gave an MIC of 3.12 µg/mL (ATCC6623).
`C[C@@H](O)[C@H]1C(=O)N2C(C(=O)O)=C(S[C@@H]3CN[C@H](C(=O)N(C)C)C3)[C@H](C)[C@H]12` gave an MIC of 0.0625 µg/mL (broth dilution; 24 h).
For `C[n+]1c(/C=C/c2c[nH]c3ccccc23)cc(/C=C2\Sc3ccccc3N2CCCN2CCCC2)c2ccccc21.[I-]`, the MIC was 2 µg/mL (broth dilution; 168).
With `O=C1NC(=S)N/C1=C\c1ccc(-c2ccc(N(c3ccccc3)c3ccccc3)cc2)cc1` the MIC was over 1000 µg/mL (broth dilution; ATCC6633).
`Brc1ccc(NCc2ccc(Oc3ccccn3)cc2)cc1` gave an MIC of over 3.1 µg/mL.
`CN(/N=C/c1cn(-c2ccc(C(=O)O)cc2)nc1-c1ccc(F)cc1)c1ccccc1` has an MIC of 12.5 µg/mL (ATCC6623).
For `CC1=NN(CNC(=O)c2ccccn2)C(=O)C1=NNn1c(-c2ccccc2)nc2ccccc2c1=O`, the MIC was 104 µM (broth dilution; 24 h).
`O=C1NC(=S)N/C1=C\c1ccc(-c2ccc(N(c3ccccc3)c3ccccc3)cc2)c2ccccc12` has an MIC of over 1000 µg/mL (broth dilution; ATCC6633).
`CN[C@H](CC(C)C)C(=O)N[C@H]1C(=O)N[C@@H](CC(N)=O)C(=O)N[C@H]2C(=O)N[C@H]3C(=O)N[C@H](C(=O)N[C@H](C(=O)O)c4cc(O)cc(O)c4-c4cc3ccc4O)[C@H](O)c3ccc(c(Cl)c3)Oc3cc2cc(c3O[C@@H]2O[C@H](CO)[C@@H](O)[C@H](O)[C@H]2O[C@H]2C[C@](C)(N)[C@H](O)[C@H](C)O2)Oc2ccc(cc2Cl)[C@H]1O` gave an MIC of 0.25 µg/mL (broth dilution; 168).
With `CN[C@H](CC(C)C)C(=O)N[C@H]1C(=O)N[C@@H](CC(N)=O)C(=O)N[C@H]2C(=O)N[C@H]3C(=O)N[C@H](C(=O)N[C@H](C(=O)O)c4cc(O)cc(O)c4-c4cc3ccc4O)[C@H](O)c3ccc(c(Cl)c3)Oc3cc2cc(c3O[C@@H]2O[C@H](CO)[C@@H](O)[C@H](O)[C@H]2O[C@H]2C[C@](C)(N)[C@H](O)[C@H](C)O2)Oc2ccc(cc2Cl)[C@H]1O` the MIC was 0.39 µg/mL (ATCC6623).
